Reference: ChEMBL document CHEMBL3992564, “Design and synthesis of novel, potent and selective hypoxanthine analogs as adenosine A1 receptor antagonists and their biological evaluation” (Bioorg Med Chem, 2017)

Each compound was assayed against T1, Adenosine receptor A1 (Homo sapiens, UniProt P30542) (assay: Displacement of [3H]DPCPX from human adenosine A1 receptor expressed in HEK293 cell membranes after 90 mins).
T1 sequence (P30542 whole entry): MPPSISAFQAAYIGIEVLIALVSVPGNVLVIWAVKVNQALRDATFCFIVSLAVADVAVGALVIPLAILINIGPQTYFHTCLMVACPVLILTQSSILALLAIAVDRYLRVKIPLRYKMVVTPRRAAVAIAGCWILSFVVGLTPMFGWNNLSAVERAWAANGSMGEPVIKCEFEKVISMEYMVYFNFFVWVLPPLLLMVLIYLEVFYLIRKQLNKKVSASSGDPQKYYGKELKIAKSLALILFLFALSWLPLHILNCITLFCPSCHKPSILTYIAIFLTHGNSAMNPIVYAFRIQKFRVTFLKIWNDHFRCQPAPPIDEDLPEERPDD
With `CCCn1c(Oc2ccc(S(N)(=O)=O)cc2)nc2nc(C3CCCC3)[nH]c2c1=O` the Ki was over 1000 nM.
`CCCn1c(NCc2ccc(C(F)(F)F)cc2)nc2nc(C3CCCC3)[nH]c2c1=O` gave a Ki of 23 nM.
For `CCCn1c(Oc2ccc(C(N)=O)cc2)nc2nc(C3CCCC3)[nH]c2c1=O`, the Ki was over 1000 nM.
Work on `CCCn1c(Oc2cccc(C(F)(F)F)c2)nc2nc(C3CCCC3)[nH]c2c1=O` yielded a Ki of 19 nM.
In the case of `CCCn1c(Nc2cccc(C(F)(F)F)c2)nc2nc(C3CCCC3)[nH]c2c1=O`, the Ki is reported as 370 nM.
`CCCn1c(NCc2cccc(Cl)c2)nc2nc(C3CCCC3)[nH]c2c1=O` gave a Ki of 120 nM.
`CCCn1c(O[C@H]2CCOC2)nc2nc(C3CCCC3)[nH]c2c1=O` was tested, and the Ki was 85 nM.
Work on `CCCn1c(OC2CCN(C)C2)nc2nc(C3CCCC3)[nH]c2c1=O` (stereo unspecified) yielded a Ki of over 1000 nM.
Compound `CCCn1c(OC2CCOC2)nc2nc(C3CCCC3)[nH]c2c1=O` (stereo unspecified) has a Ki of 59 nM.
Compound `CCCn1c(-c2cccc(O)c2)nc2nc(C3CCCC3)[nH]c2c1=O` has a Ki of 1 nM.
`CCCn1c(NCc2ccc(C)cc2)nc2nc(C3CCCC3)[nH]c2c1=O` gave a Ki of 27 nM.
For `CCCn1c(Oc2cccc(CC(=O)O)c2)nc2nc(C3CCCC3)[nH]c2c1=O`, the Ki was over 1000 nM.
For `CCCn1c(Oc2ccc3[nH]ccc3c2)nc2nc(C3CCCC3)[nH]c2c1=O`, the Ki was 36 nM.
`CCCn1c(Nc2ccc(F)cc2)nc2nc(C3CCCC3)[nH]c2c1=O` gave a Ki of over 1000 nM.
`CCCn1c(-c2cccc(C(N)=O)c2)nc2nc(C3CCCC3)[nH]c2c1=O` gave a Ki of over 1000 nM.
`CCCn1c(Oc2cccc3cc[nH]c23)nc2nc(C3CCCC3)[nH]c2c1=O` was tested, and the Ki was 5.5 nM.
In the case of `CCCn1c(Oc2cncc(Cl)c2)nc2nc(C3CCCC3)[nH]c2c1=O`, the Ki is reported as 12 nM.
For `CCCn1c(OC2CCOCC2)nc2nc(C3CCCC3)[nH]c2c1=O`, the Ki was 20 nM.

Each compound was assayed against T2, Adenosine receptor A3 (Homo sapiens) (UniProt P0DMS8) (assay: Displacement of [3H]HEMADO from human adenosine A3 receptor expressed in HEK293 cell membranes at 1 uM after 90 mins relative to control).
T2 sequence (whole entry): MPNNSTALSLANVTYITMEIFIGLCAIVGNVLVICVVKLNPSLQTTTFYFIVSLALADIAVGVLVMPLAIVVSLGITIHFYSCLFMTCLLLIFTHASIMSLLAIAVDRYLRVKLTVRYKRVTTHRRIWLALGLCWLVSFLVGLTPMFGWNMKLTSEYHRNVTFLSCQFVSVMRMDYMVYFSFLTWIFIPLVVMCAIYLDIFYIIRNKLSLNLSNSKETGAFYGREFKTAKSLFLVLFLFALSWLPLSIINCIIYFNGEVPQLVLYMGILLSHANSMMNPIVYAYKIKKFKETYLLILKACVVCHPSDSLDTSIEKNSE
Method in brief: (§1)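 Membranes from HEK-293 cells stably transfected with human receptor, pre-treated with adenosine deaminase. Radioligands: 1 nM [3H]DPCPX (A1), 1 nM [3H]ZM241385 (A2A), 1.6 nM [3H]MRS-1754 (A2B), 2 nM [3H]HEMADO (A3). Buffers: Tris pH 7.4 (A1, A2A, A3) or pH 6.5 (A2B), with ADA. Incubated 90 min at room temperature, then filtered. Nonspecific binding defined with 100 µM NECA. Ki from 8 concentrations run in triplicate.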
`CCCn1c(NCc2ccc(C(F)(F)F)cc2)nc2nc(C3CCCC3)[nH]c2c1=O` was tested, and the inhibition was 23%.
Compound `CCCn1c(Oc2cccc(C(F)(F)F)c2)nc2nc(C3CCCC3)[nH]c2c1=O` has an inhibition of 35%.
`CCCn1c(NCc2ccc(C)cc2)nc2nc(C3CCCC3)[nH]c2c1=O` was tested, and the inhibition was 24%.
For `CCCn1c(Oc2ccc3[nH]ccc3c2)nc2nc(C3CCCC3)[nH]c2c1=O`, the inhibition was 34%.
Compound `CCCn1c(Nc2ccc(F)cc2)nc2nc(C3CCCC3)[nH]c2c1=O` has an inhibition of 24%.
With `CCCn1c(Oc2cccc3cc[nH]c23)nc2nc(C3CCCC3)[nH]c2c1=O` the inhibition was 40%.
For `CCCn1c(Oc2cncc(Cl)c2)nc2nc(C3CCCC3)[nH]c2c1=O`, the inhibition was 76%.
`CCCn1c(OC2CCOCC2)nc2nc(C3CCCC3)[nH]c2c1=O` gave an inhibition of 0%.

Each compound was assayed against T1, Adenosine receptor A1 (assay: Antagonist activity at human adenosine A1 receptor expressed in HEK293 cells assessed as reduction in CPA-mediated inhibition of forskolin-stimulated cAMP level preincubated for 15 mins followed by CPA treatment for 15 mins and subsequent addition of forskolin measured after 30 mins by HTRF assay).
Type: functional, cell-based
`CCCn1c(Oc2cccc(C(F)(F)F)c2)nc2nc(C3CCCC3)[nH]c2c1=O` was tested, and the Ki was 5.9 nM.
`CCCn1c(-c2cccc(O)c2)nc2nc(C3CCCC3)[nH]c2c1=O` was tested, and the Ki was 0.2 nM.
`CCCn1c(Oc2cccc3cc[nH]c23)nc2nc(C3CCCC3)[nH]c2c1=O` was tested, and the Ki was 5.6 nM.
`CCCn1c(Oc2cncc(Cl)c2)nc2nc(C3CCCC3)[nH]c2c1=O` showed a Ki of 2.2 nM.
`CCCn1c(OC2CCOCC2)nc2nc(C3CCCC3)[nH]c2c1=O` was tested, and the Ki was 12 nM.

These compounds were tested against Adenosine receptor A2a (Homo sapiens, UniProt P29274) (assay: Displacement of [3H]ZM241385 from human adenosine A2A receptor expressed in HEK293 cell membranes at 1 uM after 90 mins relative to control).
Chain of Adenosine receptor A2a (P29274 whole entry): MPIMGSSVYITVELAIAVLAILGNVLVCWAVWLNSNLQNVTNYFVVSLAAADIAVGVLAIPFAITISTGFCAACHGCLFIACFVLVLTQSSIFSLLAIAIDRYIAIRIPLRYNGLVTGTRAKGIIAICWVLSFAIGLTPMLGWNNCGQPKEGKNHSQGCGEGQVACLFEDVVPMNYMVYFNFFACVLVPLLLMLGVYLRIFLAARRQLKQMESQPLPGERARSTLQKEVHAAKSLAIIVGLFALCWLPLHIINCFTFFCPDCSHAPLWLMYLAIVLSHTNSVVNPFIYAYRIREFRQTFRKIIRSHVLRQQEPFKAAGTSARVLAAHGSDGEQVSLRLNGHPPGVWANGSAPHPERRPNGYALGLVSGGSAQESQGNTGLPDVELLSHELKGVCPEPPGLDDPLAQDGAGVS
Method in brief: as §1
Work on `CCCn1c(NCc2ccc(C(F)(F)F)cc2)nc2nc(C3CCCC3)[nH]c2c1=O` yielded an inhibition of 0%.
`CCCn1c(Oc2cccc(C(F)(F)F)c2)nc2nc(C3CCCC3)[nH]c2c1=O` gave an inhibition of 34%.
`CCCn1c(Nc2cccc(C(F)(F)F)c2)nc2nc(C3CCCC3)[nH]c2c1=O` was tested, and the inhibition was 27%.
`CCCn1c(-c2cccc(O)c2)nc2nc(C3CCCC3)[nH]c2c1=O` was tested, and the inhibition was 74%.
`CCCn1c(NCc2ccc(C)cc2)nc2nc(C3CCCC3)[nH]c2c1=O` was tested, and the inhibition was 0%.
In the case of `CCCn1c(Oc2ccc3[nH]ccc3c2)nc2nc(C3CCCC3)[nH]c2c1=O`, the inhibition is reported as 0%.
Compound `CCCn1c(Nc2ccc(F)cc2)nc2nc(C3CCCC3)[nH]c2c1=O` has an inhibition of 0%.
`CCCn1c(Oc2cccc3cc[nH]c23)nc2nc(C3CCCC3)[nH]c2c1=O` gave an inhibition of 25%.
`CCCn1c(Oc2cncc(Cl)c2)nc2nc(C3CCCC3)[nH]c2c1=O` gave an inhibition of 22%.
Compound `CCCn1c(OC2CCOCC2)nc2nc(C3CCCC3)[nH]c2c1=O` has an inhibition of 82%.

What follows are compounds tested against T3, Adenosine receptor A2b (Homo sapiens) (UniProt P29275) (assay: Displacement of [3H]MRS-1754 from human adenosine A2B receptor expressed in HEK293 cell membranes at 1 uM after 90 mins relative to control).
T3 sequence (whole entry): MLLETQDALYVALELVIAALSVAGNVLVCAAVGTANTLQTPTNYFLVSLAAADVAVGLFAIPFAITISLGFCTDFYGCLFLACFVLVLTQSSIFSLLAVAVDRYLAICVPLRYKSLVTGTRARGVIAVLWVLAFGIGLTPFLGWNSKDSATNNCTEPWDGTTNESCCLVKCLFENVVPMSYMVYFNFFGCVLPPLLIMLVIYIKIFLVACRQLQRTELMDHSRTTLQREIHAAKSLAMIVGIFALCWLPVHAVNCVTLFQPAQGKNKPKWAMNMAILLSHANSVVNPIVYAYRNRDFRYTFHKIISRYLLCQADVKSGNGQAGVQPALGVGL
Method in brief: as §1
In the case of `CCCn1c(NCc2ccc(C(F)(F)F)cc2)nc2nc(C3CCCC3)[nH]c2c1=O`, the inhibition is reported as 0%.
`CCCn1c(Oc2cccc(C(F)(F)F)c2)nc2nc(C3CCCC3)[nH]c2c1=O` gave an inhibition of 0%.
`CCCn1c(Nc2cccc(C(F)(F)F)c2)nc2nc(C3CCCC3)[nH]c2c1=O` gave an inhibition of 5%.
`CCCn1c(-c2cccc(O)c2)nc2nc(C3CCCC3)[nH]c2c1=O` showed an inhibition of 100%.
In the case of `CCCn1c(NCc2ccc(C)cc2)nc2nc(C3CCCC3)[nH]c2c1=O`, the inhibition is reported as 6%.
For `CCCn1c(Oc2ccc3[nH]ccc3c2)nc2nc(C3CCCC3)[nH]c2c1=O`, the inhibition was 0%.
With `CCCn1c(Nc2ccc(F)cc2)nc2nc(C3CCCC3)[nH]c2c1=O` the inhibition was 6%.
Work on `CCCn1c(Oc2cccc3cc[nH]c23)nc2nc(C3CCCC3)[nH]c2c1=O` yielded an inhibition of 42%.
`CCCn1c(Oc2cncc(Cl)c2)nc2nc(C3CCCC3)[nH]c2c1=O` showed an inhibition of 37%.
Work on `CCCn1c(OC2CCOCC2)nc2nc(C3CCCC3)[nH]c2c1=O` yielded an inhibition of 56%.
